Measurements published in ChEMBL document CHEMBL5532704, “Exploiting thiol-functionalized benzosiloxaboroles for achieving diverse substitution patterns - synthesis, characterization and biological evaluation of promising antibacterial agents” (RSC Med Chem, 2024).
Converted amounts (≈) assume the structure as drawn.

Legend:
[1] = tested on: Enterococcus faecium; experiment: Antibacterial activity against Enterococcus faecium ATCC 6057 assessed as diameter of inhibition zone by CLSI based disc-diffusion method; format: functional
Method in brief: (§1)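 Strains were stored at −80 °C, then subcultured twice on tryptic soy agar for 24–48 h at 30 °C before the disc-diffusion test. The result was recorded as the inhibition-zone diameter.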

[2] = tested on: Enterococcus faecalis; experiment: Antibacterial activity against Enterococcus faecalis ATCC 29212 assessed as diameter of inhibition zone by CLSI based disc-diffusion method; format: functional; method in brief: as §1
[3] = tested on: Staphylococcus aureus; experiment: Antibacterial activity against methicillin-resistant Staphylococcus aureus ATCC 43300 assessed as diameter of inhibition zone by CLSI based disc-diffusion method; format: functional
Method in brief: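 Disc-diffusion on standard strain subcultured twice on tryptic soy agar (24–48 h, 30 °C) after storage at −80 °C; inhibition zone diameter read; linezolid disc (0.03 mg) as reference.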

[4] = Selectivity ratio of IC50 for cytotoxicity against human MRC5 cells assessed as inhibition of cell growth to MIC for antibacterial activity against methicillin-resistant Staphylococcus aureus ATCC 43300 assessed as inhibition of microbial growth; format: toxicity, cell-based
[5] = Selectivity ratio of IC50 for cytotoxicity against human MRC5 cells assessed as inhibition of cell growth to MIC for antibacterial activity against methicillin-resistant Staphylococcus aureus NMI 664 K assessed as inhibition of microbial growth by broth-microdilution method; format: toxicity, cell-based
[6] = Selectivity ratio of IC50 for cytotoxicity against human MRC5 cells assessed as inhibition of cell growth to MIC for antibacterial activity against methicillin-resistant Staphylococcus aureus NMI 1576 K assessed as inhibition of microbial growth by broth-microdilution method; format: toxicity, cell-based
[7] = Selectivity ratio of IC50 for cytotoxicity against human MRC5 cells assessed as inhibition of cell growth to MIC for antibacterial activity against methicillin-resistant Staphylococcus aureus NMI 1712 K assessed as inhibition of microbial growth by broth-microdilution method; format: toxicity, cell-based
[8] = Selectivity ratio of IC50 for cytotoxicity against human MRC5 cells assessed as inhibition of cell growth to MIC for antibacterial activity against methicillin-resistant Staphylococcus aureus NMI 1991 K assessed as inhibition of microbial growth by broth-microdilution method; format: toxicity, cell-based
[9] = Selectivity ratio of IC50 for cytotoxicity against human MRC5 cells assessed as inhibition of cell growth to MIC for antibacterial activity against methicillin-resistant Staphylococcus aureus NMI 2541 K assessed as inhibition of microbial growth by broth-microdilution method; format: toxicity, cell-based
[10] = tested on: Bacillus subtilis; experiment: Antibacterial activity against Bacillus subtilis ATCC 6633 assessed as diameter of inhibition zone by CLSI based disc-diffusion method; format: functional; method in brief: as §1
[11] = tested on: Staphylococcus epidermidis; experiment: Antibacterial activity against Staphylococcus epidermidis ATCC 12228 assessed as diameter of inhibition zone by CLSI based disc-diffusion method; format: functional; method in brief: as §1
[12] = tested on: Candida albicans; experiment: Antifungal activity against Candida albicans ATCC 90028 assessed as fungal growth inhibition by broth-microdilution method; format: functional
Method in brief: (§2)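 Yeasts were stored at −80 °C and subcultured twice on Sabouraud dextrose agar (24–48 h, 30 °C) to confirm viability. Growth inhibition was then measured as MIC by broth microdilution.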

[13] = tested on: Pichia kudriavzevii; experiment: Antifungal activity against Candida krusei ATCC 6258 assessed as fungal growth inhibition by broth-microdilution method; format: functional; method in brief: as §2
[14] = tested on: Candida parapsilosis; experiment: Antifungal activity against Candida parapsilosis ATCC 22019 assessed as fungal growth inhibition by broth-microdilution method; format: functional; details: Lodderomyces parapsilosis; method in brief: as §2
[15] = tested on: Candida tropicalis; experiment: Antifungal activity against Candida tropicalis ATCC 750 assessed as fungal growth inhibition by broth-microdilution method; format: functional; method in brief: as §2
[16] = tested on: Candida tropicalis; experiment: Antifungal activity against Candida tropicalis IBA 171 assessed as fungal growth inhibition by broth-microdilution method; format: functional; method in brief: as §2
[17] = tested on: Meyerozyma guilliermondii; experiment: Antifungal activity against Candida guilliermondii IBA 155 assessed as fungal growth inhibition by broth-microdilution method; format: functional; method in brief: as §2
[18] = tested on: Saccharomyces cerevisiae; experiment: Antifungal activity against Saccharomyces cerevisiae ATCC 9763 assessed as fungal growth inhibition by broth-microdilution method; format: functional; method in brief: as §2

C[Si]1(C)OB(O)c2cc(F)c(SCCS(=O)(=O)c3ccccc3)c(F)c21
diameter of the inhibition zone (DIZ) [1]: 15 mm
diameter of the inhibition zone (DIZ) [2]: 14 mm
diameter of the inhibition zone (DIZ) [3]: 28 mm
selectivity ratio [4]: 19.5
selectivity ratio [5]: 19.5
selectivity ratio [6]: 19.5
selectivity ratio [7]: 19.5
selectivity ratio [8]: 19.5
selectivity ratio [9]: 19.5

C[Si]1(C)OB(O)c2cc(F)c(S(=O)(=O)N3CCOCC3)c(F)c21
diameter of the inhibition zone (DIZ) [10]: 12 mm

CC(=O)CSc1ccc2c(c1F)[Si](C)(C)OB2O
diameter of the inhibition zone (DIZ) [10]: 24 mm
diameter of the inhibition zone (DIZ) [2]: 16 mm
diameter of the inhibition zone (DIZ) [11]: 23 mm
selectivity ratio [4]: > 32
selectivity ratio [5]: > 32
selectivity ratio [6]: > 32
selectivity ratio [7]: > 32
selectivity ratio [8]: > 32
selectivity ratio [9]: > 32

C[Si]1(C)OB(O)c2ccc(S)c(F)c21
diameter of the inhibition zone (DIZ) [10]: 23 mm
diameter of the inhibition zone (DIZ) [1]: 18 mm

C[Si]1(C)OB(O)c2ccc(SC3CC(=O)N(c4ccc(F)cc4)C3=O)c(F)c21 (stereo not drawn)
diameter of the inhibition zone (DIZ) [1]: 22 mm
diameter of the inhibition zone (DIZ) [2]: 20 mm
diameter of the inhibition zone (DIZ) [11]: 21 mm
diameter of the inhibition zone (DIZ) [3]: 21 mm
MIC [12]: > 12.5 µg/mL
MIC [13]: > 12.5 µg/mL
MIC [14]: > 12.5 µg/mL
MIC [15]: > 12.5 µg/mL
MIC [16]: > 12.5 µg/mL
MIC [17]: > 12.5 µg/mL
MIC [18]: 6.25 µg/mL (≈ 14.9 µM)
selectivity ratio [4]: 5.8

C[Si]1(C)OB(O)c2cc(F)c(SC3CC(=O)N(c4ccc(F)cc4)C3=O)c(F)c21 (stereo not drawn)
diameter of the inhibition zone (DIZ) [3]: 24 mm
MIC [12]: > 12.5 µg/mL
MIC [13]: > 12.5 µg/mL
MIC [14]: > 12.5 µg/mL
MIC [15]: > 12.5 µg/mL
MIC [16]: > 12.5 µg/mL
MIC [17]: > 12.5 µg/mL
MIC [18]: 6.25 µg/mL (≈ 14.3 µM)
selectivity ratio [4]: 2.7

C[Si]1(C)OB(O)c2cc(F)c(SCCC(=O)Nc3ncccn3)c(F)c21
diameter of the inhibition zone (DIZ) [10]: 15 mm
diameter of the inhibition zone (DIZ) [2]: 13 mm
diameter of the inhibition zone (DIZ) [11]: 11 mm
diameter of the inhibition zone (DIZ) [3]: 12 mm

COC(=O)CCSc1ccc2c(c1F)[Si](C)(C)OB2O
diameter of the inhibition zone (DIZ) [10]: 23 mm
diameter of the inhibition zone (DIZ) [11]: 22 mm
diameter of the inhibition zone (DIZ) [3]: 24 mm

C[Si]1(C)OB(O)c2ccc(SCCC(=O)OCCCCCC[n+]3ccccc3)c(F)c21.O=S(=O)([O-])C(F)(F)F
diameter of the inhibition zone (DIZ) [10]: 19 mm
diameter of the inhibition zone (DIZ) [1]: 12 mm
diameter of the inhibition zone (DIZ) [2]: 12 mm
diameter of the inhibition zone (DIZ) [11]: 21 mm
diameter of the inhibition zone (DIZ) [3]: 18 mm

C[Si]1(C)OB(O)c2cc(F)c(SC3CC(=O)N(c4ccc(Br)c(C(F)(F)F)c4)C3=O)c(F)c21 (stereo not drawn)
diameter of the inhibition zone (DIZ) [1]: 18 mm
diameter of the inhibition zone (DIZ) [2]: 18 mm
diameter of the inhibition zone (DIZ) [11]: 18 mm
MIC [12]: > 12.5 µg/mL
MIC [13]: > 12.5 µg/mL
MIC [14]: > 12.5 µg/mL
MIC [15]: > 12.5 µg/mL
MIC [16]: > 12.5 µg/mL
MIC [17]: > 12.5 µg/mL
selectivity ratio [4]: 1.5

C[Si]1(C)OB(O)c2ccc(SCC(=O)c3ccccc3)c(F)c21
diameter of the inhibition zone (DIZ) [1]: 17 mm
diameter of the inhibition zone (DIZ) [2]: 17 mm
selectivity ratio [4]: 40.4
selectivity ratio [5]: 40.4
selectivity ratio [6]: 40.4
selectivity ratio [7]: 40.4
selectivity ratio [8]: 80.8
selectivity ratio [9]: 80.8

C[Si]1(C)OB(O)c2ccc(SC(=O)c3ccc(C(F)(F)F)cc3)c(F)c21
diameter of the inhibition zone (DIZ) [10]: 15 mm
diameter of the inhibition zone (DIZ) [1]: 12 mm
diameter of the inhibition zone (DIZ) [11]: 16 mm
MIC [12]: > 12.5 µg/mL
MIC [13]: > 12.5 µg/mL
MIC [14]: > 12.5 µg/mL
MIC [15]: > 12.5 µg/mL
MIC [16]: > 12.5 µg/mL
MIC [17]: > 12.5 µg/mL
MIC [18]: 6.25 µg/mL (≈ 15.6 µM)
selectivity ratio [4]: 8.9
selectivity ratio [5]: 8.9
selectivity ratio [6]: 4.5
selectivity ratio [7]: 8.9
selectivity ratio [8]: 4.5
selectivity ratio [9]: 8.9

C[Si]1(C)OB(O)c2cc(F)c(SCCC(=O)OCCCCCC[n+]3ccccc3)c(F)c21.O=S(=O)([O-])C(F)(F)F
diameter of the inhibition zone (DIZ) [3]: 17 mm

C[Si]1(C)OB(O)c2cc(F)c(S)c(F)c21
diameter of the inhibition zone (DIZ) [10]: 22 mm
diameter of the inhibition zone (DIZ) [1]: 24 mm
diameter of the inhibition zone (DIZ) [11]: 24 mm

Cc1cc(NC(=O)CCSc2c(F)cc3c(c2F)[Si](C)(C)OB3O)no1
diameter of the inhibition zone (DIZ) [10]: 17 mm
diameter of the inhibition zone (DIZ) [1]: 14 mm
diameter of the inhibition zone (DIZ) [2]: 12 mm
diameter of the inhibition zone (DIZ) [11]: 13 mm
diameter of the inhibition zone (DIZ) [3]: 14 mm

C[Si]1(C)OB(O)c2ccc(SC3CC(=O)N(c4ccc(Br)c(C(F)(F)F)c4)C3=O)c(F)c21 (stereo not drawn)
diameter of the inhibition zone (DIZ) [2]: 17 mm
MIC [12]: > 12.5 µg/mL
MIC [13]: > 12.5 µg/mL
MIC [14]: > 12.5 µg/mL
MIC [15]: > 12.5 µg/mL
MIC [16]: > 12.5 µg/mL
MIC [17]: > 12.5 µg/mL
selectivity ratio [4]: 5.6

C[Si]1(C)OB(O)c2cc(F)c(SCCC(=O)Nc3cnccn3)c(F)c21
diameter of the inhibition zone (DIZ) [10]: 19 mm
diameter of the inhibition zone (DIZ) [1]: 15 mm
diameter of the inhibition zone (DIZ) [2]: 13 mm
diameter of the inhibition zone (DIZ) [11]: 22 mm
diameter of the inhibition zone (DIZ) [3]: 25 mm

C[Si]1(C)OB(O)c2ccc(SCCS(=O)(=O)c3ccccc3)c(F)c21
diameter of the inhibition zone (DIZ) [10]: 21 mm
diameter of the inhibition zone (DIZ) [2]: 15 mm
diameter of the inhibition zone (DIZ) [11]: 22 mm

C[Si]1(C)OB(O)c2cc(F)c(S(=O)(=O)Nc3ccc(F)cc3)c(F)c21
diameter of the inhibition zone (DIZ) [11]: 19 mm
diameter of the inhibition zone (DIZ) [3]: 16 mm
selectivity ratio [4]: 0.7

C[Si]1(C)OB(O)c2cc(F)c(SCCC(=O)N3CCOCC3)c(F)c21
diameter of the inhibition zone (DIZ) [10]: 14 mm
diameter of the inhibition zone (DIZ) [11]: 19 mm

C[Si]1(C)OB(O)c2cc(F)c(SCCC(N)=O)c(F)c21
diameter of the inhibition zone (DIZ) [10]: 15 mm
diameter of the inhibition zone (DIZ) [1]: 12 mm
diameter of the inhibition zone (DIZ) [2]: 12 mm
diameter of the inhibition zone (DIZ) [11]: 19 mm

C[Si]1(C)OB(O)c2cc(F)c(S(=O)(=O)Cl)c(F)c21
diameter of the inhibition zone (DIZ) [10]: 15 mm
diameter of the inhibition zone (DIZ) [11]: 13 mm

CC(=O)NC[C@H]1CN(c2ccc(N3CCOCC3)c(F)c2)C(=O)O1 [LINEZOLID]
diameter of the inhibition zone (DIZ) [10]: 30 mm
diameter of the inhibition zone (DIZ) [1]: 14 mm
diameter of the inhibition zone (DIZ) [2]: 15 mm
diameter of the inhibition zone (DIZ) [11]: 26 mm
